Key:
[1] = test system: HL-60(TB); experiment: Growth inhibition of human HL-60(TB) cells incubated for 24 hrs by MTT assay; format: functional, cell-based; conditions: HL-60, 24 h
How it was run: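 Cells at 1.2-1.8×10^4 cells/ml in DMEM with 10% FBS, 10 µg/ml insulin and 1% penicillin/streptomycin, plated overnight at 37°C. Serial 10-fold dilutions added to 0.01–100 µM final, medium as negative control, 24 h. MTT (5 mg/ml) added for 4 h, formazan dissolved in acid-isopropanol, A490 read. Eight separate experiments; percent viable cells used to derive IC50.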

[2] = test system: MOLT-4; experiment: Growth inhibition of human MOLT4 cells incubated for 24 hrs by MTT assay; format: functional, cell-based; conditions: MOLT-4, 24 h
[3] = test system: HL-60(TB); experiment: Cell cycle arrest in human HL-60(TB) cells assessed as accumulation of apoptotic cells in pre-G phase at 0.294 uM after 24 hrs by propidium iodide staining based flow cytometry (reference value: 1.44%); format: functional
[4] = test system: HL-60(TB); experiment: Cell cycle arrest in human HL-60(TB) cells assessed as accumulation at G0/G1 phase at 0.294 uM after 24 hrs by propidium iodide staining based flow cytometry (reference value: 68.43%); format: functional
[5] = test system: HL-60(TB); experiment: Cell cycle arrest in human HL-60(TB) cells assessed as accumulation at G2/M phase at 0.294 uM after 24 hrs by propidium iodide staining based flow cytometry (reference value: 7.29%); format: functional
[6] = test system: HL-60(TB); experiment: Cell cycle arrest in human HL-60(TB) cells assessed as accumulation at S phase at 0.294 uM after 24 hrs by propidium iodide staining based flow cytometry (reference value: 22.84%); format: functional
[7] = test system: MOLT-4; experiment: Cell cycle arrest in human MOLT4 cells assessed as accumulation of apoptotic cells in pre-G phase at 0.43 uM after 24 hrs by propidium iodide staining based flow cytometry (reference value: 0.88%); format: functional
How it was run: (§1)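 MOLT-4 cells (1×10^6) exposed 24 h to 0.160 or 0.430 μM test agent, DMSO (0.002%) control; trypsinized, washed in ice-cold PBS, fixed in ice-cold 70% ethanol ≥2 h at 4°C, washed, stained with propidium iodide DNA kit; cell cycle distribution (pre-G, G0/G1, S, G2/M) by flow cytometry.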

[8] = test system: MOLT-4; experiment: Cell cycle arrest in human MOLT4 cells assessed as accumulation at G0/G1 phase at 0.43 uM after 24 hrs by propidium iodide staining based flow cytometry (reference value: 74.22%); format: functional; how it was run: as §1
[9] = test system: MOLT-4; experiment: Cell cycle arrest in human MOLT4 cells assessed as accumulation at G2/M phase at 0.43 uM after 24 hrs by propidium iodide staining based flow cytometry (reference value: 4.35%); format: functional; how it was run: as §1
[10] = test system: MOLT-4; experiment: Cell cycle arrest in human MOLT4 cells assessed as accumulation at S phase at 0.43 uM after 24 hrs by propidium iodide staining based flow cytometry (reference value: 20.55%); format: functional; how it was run: as §1
[11] = test system: HL-60(TB); experiment: Induction of apoptosis in human HL-60(TB) cells assessed as live cells at 0.294 uM after 24 hrs by Annexin V-FITC/propidium iodide staining based flow cytometry (reference value: 98.57%); format: functional
[12] = test system: HL-60(TB); experiment: Induction of apoptosis in human HL-60(TB) cells assessed as early apoptotic cells at 0.294 uM after 24 hrs by Annexin V-FITC/propidium iodide staining based flow cytometry (reference value: 0.84%); format: functional
[13] = test system: HL-60(TB); experiment: Induction of apoptosis in human HL-60(TB) cells assessed as late apoptotic cells at 0.294 uM after 24 hrs by Annexin V-FITC/propidium iodide staining based flow cytometry (reference value: 0.39%); format: functional
[14] = test system: HL-60(TB); experiment: Induction of apoptosis in human HL-60(TB) cells assessed as necrotic cells at 0.294 uM after 24 hrs by Annexin V-FITC/propidium iodide staining based flow cytometry (reference value: 0.2%); format: functional
[15] = test system: MOLT-4; experiment: Induction of apoptosis in human MOLT4 cells assessed as live cells at 0.43 uM after 24 hrs by Annexin V-FITC/propidium iodide staining based flow cytometry (reference value: 99.12%); format: functional
[16] = test system: MOLT-4; experiment: Induction of apoptosis in human MOLT4 cells assessed as early apoptotic cells at 0.43 uM after 24 hrs by Annexin V-FITC/propidium iodide staining based flow cytometry (reference value: 0.53%); format: functional
[17] = test system: MOLT-4; experiment: Induction of apoptosis in human MOLT4 cells assessed as late apoptotic cells at 0.43 uM after 24 hrs by Annexin V-FITC/propidium iodide staining based flow cytometry (reference value: 0.24%); format: functional
[18] = test system: MOLT-4; experiment: Induction of apoptosis in human MOLT4 cells assessed as necrotic cells at 0.43 uM after 24 hrs by Annexin V-FITC/propidium iodide staining based flow cytometry (reference value: 0.11%); format: functional
[19] = test system: HL-60(TB); experiment: Induction of apoptosis in human HL-60(TB) cells assessed as increase in apoptotic cells at 0.294 uM after 24 hrs by Annexin V-FITC/propidium iodide staining based flow cytometry relative to control; format: functional
[20] = test system: MOLT-4; experiment: Induction of apoptosis in human MOLT4 cells assessed as increase in apoptotic cells at 0.43 uM after 24 hrs by Annexin V-FITC/propidium iodide staining based flow cytometry relative to control; format: functional

SMILES: CCOC(=O)C1=C(C)NC(SCc2nnc(-c3ccc(Cl)cc3)o2)=NC1c1ccccc1Cl (stereo unspecified)
- IC50 [1]: 193 µM
- IC50 [2]: 255 µM

SMILES: CCOC(=O)C1=C(C)NC(SCc2nnc(-c3ccccc3)o2)=NC1c1ccc(Cl)cc1 (stereo unspecified)
- IC50 [1]: 74.4 µM
- IC50 [2]: 344 µM

SMILES: CCOC(=O)C1=C(C)NC(SCc2nnc(-c3ccc(C)cc3)o2)=NC1c1ccc(Cl)cc1 (stereo unspecified)
- IC50 [1]: 220 µM
- IC50 [2]: 538 µM

SMILES: CCOC(=O)C1=C(C)NC(=S)NC1c1cccc(O)c1 (stereo unspecified) [MONASTROL]
- IC50 [1]: 0.147 µM
- IC50 [2]: 0.215 µM
- Activity [3]: 6.89%
- Activity [4]: 61.23%
- Activity [5]: 9.98%
- Activity [6]: 21.9%
- Activity [7]: 8.63%
- Activity [8]: 55.72%
- Activity [9]: 13.92%
- Activity [10]: 21.73%
- Activity [11]: 90.89%
- Activity [12]: 3.07%
- Activity [13]: 3.19%
- Activity [14]: 0.63%
- Activity [15]: 89.2%
- Activity [16]: 3.39%
- Activity [17]: 4.21%
- Activity [18]: 1.03%
- fold change (FC) [19]: 5.1
- fold change (FC) [20]: 10

From ChEMBL document CHEMBL4190234, “Design, synthesis and anticancer activity of new monastrol analogues bearing 1,3,4-oxadiazole moiety” (Eur J Med Chem, 2017)
